# Results taken from ChEMBL document CHEMBL3352295, “Neuroprotective Xanthones from the Root Bark of Cudrania tricuspidata” (J Nat Prod, 2014).
# System: not listed separately
# Assay: Neuroprotective activity against 6-hydroxydopamine-induced human SH-SY5Y cell death after 24 hrs by MTT assay
# Type: functional, cell-based
# In short: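 SH-SY5Y cells seeded at 2 × 10^4 cells/well, grown 24 h, then exposed to 100 μM 6-OHDA together with test compounds (at least four concentrations) for 24 h. Viability by MTT (0.5 mg/mL in PBS, 37 °C, 4 h), formazan dissolved in DMSO, absorbance 540 nm. EC50 = half-maximal protection, from semilog concentration–effect plot; triplicate, mean ± SD; curcumin positive control.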
row,SMILES,EC50
1,COc1cc(/C=C/C(=O)CC(=O)/C=C/c2ccc(O)c(OC)c2)ccc1O [CURCUMIN],6 µM
2,CC1(C)C=Cc2c(cc(O)c3c(=O)c4c5c(ccc4oc23)OC(C)(C)C=C5)O1,4.5 µM
3,C=CC(C)(C)c1c(OC)cc(O)c2c(=O)c3c(CC(O)C(=C)C)c(O)c(O)cc3oc12 (stereo not given),2.3 µM
4,C=CC(C)(C)c1c(O)cc2oc3c(CC=C(C)C)c(O)c(O)cc3c(=O)c2c1O [CUDRAXANTHONE L],8.2 µM
5,CC1(C)C=Cc2c(cc(O)c3c(=O)c4cc(O)ccc4oc23)O1 [NIGROLINEAXANTHONE F],15.5 µM
6,CC1(C)C=Cc2c(cc(O)c3c(=O)c4cccc(O)c4oc23)O1,5.1 µM
7,C=CC(C)(C)c1c(O)cc(O)c2c(=O)c3c(cc(O)c4oc(C(=C)C)cc43)oc12,0.8 µM
8,C=CC(C)(C)c1c(O)cc(O)c2c(=O)c3c(CC(=O)C(=C)C)c(OC)c(O)cc3oc12,7.2 µM
9,CC(C)=CCc1c2c(c(O)c3c(=O)c4ccc(O)c(O)c4oc13)C(C)(C)C(C)O2 (stereo not given),3 µM
10,C=CC(C)(C)c1c(O)cc(O)c2c(=O)c3c(CC(O)C(=C)C)c(O)c(O)cc3oc12 (stereo not given),16.6 µM
11,CC(C)=CCc1c(O)c(O)cc2c(=O)c3c4c(c(O)cc3oc12)C(C)(C)C(C)O4 (stereo not given),2.4 µM
12,C=CC(C)(C)c1c(O)cc(O)c2c(=O)c3ccc(O)c(OC)c3oc12,0.7 µM
13,CC1Oc2cc3oc4c5c(c(O)cc4c(=O)c3c(O)c2C1(C)C)OC(C)(C)C(O)C5 (stereo not given),2.2 µM

# System: SH-SY5Y
# Assay: Ratio of curcumin EC50 to compound EC50 for neuroprotective activity against 6-hydroxydopamine-induced human SH-SY5Y cell death after 24 hrs by MTT assay
# Type: functional
# In short: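 SH-SY5Y cells seeded at 2 × 10^4 cells/well and grown 24 h. Cells then received 100 μM 6-OHDA together with test samples at ≥4 concentrations for a further 24 h. Viability was read by MTT (0.5 mg/mL in PBS, 37 °C, 4 h), with formazan dissolved in DMSO and read at 540 nm. EC50 (half-maximal protection) was taken from semilog plots, triplicate, mean ± SD. Curcumin was the reference.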
row,SMILES,Ratio EC50
1,C=CC(C)(C)c1c(O)cc(O)c2c(=O)c3c(cc(O)c4oc(C(=C)C)cc43)oc12,7
2,C=CC(C)(C)c1c(O)cc(O)c2c(=O)c3ccc(O)c(OC)c3oc12,7
